Measurements of several laboratories.
Cell line: MDA-MB-231
Effect on: cell growth or viability

Cc1ccc(-c2nn(-c3ccccc3)cc2C=Nc2c(N)nc(S)nc2O)cc1 — CC50 (48 h): 14.3 µM
O=C(Nc1ccccc1)Nc1ccc(Oc2nc3ccccc3n3cnnc23)cc1 — viability (MTT; 3.125 µM; 24 h): 100%
COCCC(=O)Nc1ccccc1/N=c1\cc(-c2ccc3c(c2)OCO3)oc2ccccc12 — inhibition (CCK-8; 1 µM): 8.73%
CNC(=O)c1cc(Oc2ccc(NC(=O)Nc3ccc(Cl)c(C(F)(F)F)c3)cc2)ccn1 — viability (MTT; 25 µM; 24 h): 24.3%
CCNc1nc2ccc(-c3c/c(=N\c4ccccc4NC(=O)CCN)c4ccccc4o3)cc2o1 — inhibition (CCK-8; 1 µM): 54.2%
CCN(CC)CCNC(=O)c1c(C)[nH]c(/C=C2\C(=O)Nc3ccc(F)cc32)c1C — EC50 (MTT; 72 h): 3.4 µM
Nc1nc(S)nc(O)c1N=Cc1cn(-c2ccccc2)nc1-c1ccccc1 — CC50 (48 h): > 20 µM
O=C(Nc1ccc(Cl)cc1)Nc1ccc(Oc2nc3ccccc3n3cnnc23)cc1 — viability (MTT; 3.125 µM; 24 h): 100%
O=C(NN=Cc1ccc(Cl)cc1)C1CC(=O)N(c2ccc(F)cc2F)C1 (stereo not drawn) — EC50 (MTT; 72 h): 29.9 µM
NCCC(=O)Nc1ccccc1/N=c1\cc(-c2ccc3c(c2)OCCO3)oc2cc(F)ccc12 — inhibition (CCK-8; 1 µM): 52.9%
O=C(NN=Cc1ccc(Br)cc1)C1CC(=O)N(c2ccc(F)cc2F)C1 (stereo not drawn) — EC50 (MTT; 72 h): 22.6 µM
COc1ccc2/c(=N/c3ccccc3NC(=O)[C@@H](N)C(C)(C)C)cc(-c3ccc4c(c3)OCO4)oc2c1 — inhibition (CCK-8; 1 µM): 7.49%
